Source: publication PMC10888821 (bioRxiv, 2024)
The star is where a group is joined. K(dnp) = lysine 2,4-dinitrophenyl (Nε-2,4-dinitrophenyl-lysine); Mca = COc1ccc2c(CC(=O)*)cc(=O)oc2c1

How the values were obtained:
[1] = system: 20S proteasome β1 subunit of three Schistosoma species; experiment: Proteasome inhibition in three Schistosoma species, β1 substrate; assay type: biochemical, S. mansoni, S. haematobium, S. japonicum; conditions: 500 nM, single-step enriched 20S, across the three species
Outline: (§1)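 Extracts of S. haematobium (0.625 μg/μL), S. japonicum and S. mansoni (1.25 μg/μL each) were enriched by ammonium sulfate precipitation. Proteasome amount was normalized by labelling with 2 μM Me4BodipyFL-Ahx3Leu3VS (37°C, 3 h) and in-gel fluorescence. Extracts were preincubated 1 h with test compound (0.125% DMSO vehicle), then mixed with an equal volume of 20 μM β1/β2 mca substrate or 40 μM Z-FNKL-amc. Buffer: 100 mM Tris pH 7.5, 50 μM E-64, 1 mM AEBSF, 2 μM pepstatin, 0.03% SDS. Triplicate wells at 24°C.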

[2] = system: 20S proteasome β2 subunit of three Schistosoma species; experiment: Proteasome inhibition in three Schistosoma species, β2 substrate; assay type: biochemical, S. mansoni, S. haematobium, S. japonicum
Outline: as §1

[3] = system: 20S proteasome β5 subunit of three Schistosoma species; experiment: Proteasome inhibition in three Schistosoma species, β5 substrate; assay type: biochemical, S. mansoni, S. haematobium, S. japonicum
Outline: as §1

Sm20S β5 subunit [4] = biological target: T1, Sm20S β5 subunit (Schistosoma mansoni, UniProt A0A5K4F079); experiment: Substrate hydrolysis by purified Sm20S, β5 substrates; assay type: biochemical
T1 sequence (A0A5K4F079 63-264): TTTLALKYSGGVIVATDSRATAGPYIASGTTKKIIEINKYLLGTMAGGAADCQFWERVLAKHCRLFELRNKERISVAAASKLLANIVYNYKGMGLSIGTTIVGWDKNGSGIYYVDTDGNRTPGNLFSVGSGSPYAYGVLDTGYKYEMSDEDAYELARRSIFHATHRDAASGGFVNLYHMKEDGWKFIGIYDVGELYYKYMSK
Outline: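 Purified Sm20S (10 nM) was incubated with 2-fold serial dilutions of Ac-FNKL-amc or Suc-LLVY-amc. Hydrolysis was monitored at 24°C (ex/em 360/460 nm) and activity was compared as a function of substrate concentration. Technical triplicates.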

Sm20S β1 subunit [5] = biological target: T2, Sm20S β1 subunit (Schistosoma mansoni, UniProt G4V926); experiment: Inhibition of single-step enriched Sm20S, β1 substrate; assay type: biochemical
T2 sequence (G4V926 26-225): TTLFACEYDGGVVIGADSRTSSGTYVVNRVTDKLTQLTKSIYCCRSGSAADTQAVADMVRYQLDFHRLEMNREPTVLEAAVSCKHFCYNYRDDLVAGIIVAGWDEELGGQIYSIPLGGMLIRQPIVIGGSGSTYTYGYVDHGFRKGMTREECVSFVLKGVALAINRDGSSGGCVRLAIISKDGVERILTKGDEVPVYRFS
Outline: (§2)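 Sm20S was single-step enriched: worm lysate in Tris/E-64 pH 7.5, ammonium sulfate precipitation at 30 and 60% saturation, then 100 kDa concentration. Assay buffer contained pepstatin, E-64 and AEBSF. Substrates were mca-VDQMDGW-K(dnp)-NH2 (β1), mca-FnKRR-K(dnp)-NH2 (β2) and FNKL-amc (β5), tested across test compound concentrations. Reads were at ex/em 320/400 (mca) or 340/460 (amc). Technical triplicates.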

Sm20S β5 subunit [6] = biological target: T1, Sm20S β5 subunit; experiment: Dose-response assay of purified Sm20S with Suc-LLVY-amc; assay type: biochemical; conditions: 500 nM inhibitor
Outline: (§3)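 Purified Sm20S was obtained from adult S. mansoni worms by ammonium sulfate precipitation, gel filtration and DEAE anion exchange. It was preincubated 15 min with test compound (20 μM to 9 nM, or 740 nM to 0.3 nM), then given 10 μM substrate: Suc-LLVY-amc (β5), Z-LLE-amc (β1) or Z-LRR-amc (β2). Maximum velocity over 8 sequential readings (RFU/sec) was normalized to 0.1% DMSO. Technical triplicates.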

[7] = system: 20S proteasome of three Schistosoma species; experiment: Cross-species inhibition profile of schistosome lysates; assay type: biochemical, S. mansoni, S. haematobium, S. japonicum; conditions: lysates pre-incubated with 500 nM
Outline: as §1

Sm20S β5 subunit [8] = biological target: T1, Sm20S β5 subunit; experiment: Inhibition of single-step enriched Sm20S, β5 substrate; assay type: biochemical
Outline: as §2

Sm20S β1 subunit [9] = biological target: T2, Sm20S β1 subunit; experiment: Dose-response assay of purified Sm20S with Z-LLE-amc; assay type: biochemical
Outline: as §3

Sm20S β2 subunit [10] = biological target: T3, Sm20S β2 subunit (Schistosoma mansoni, UniProt G4VSW3); experiment: Dose-response assay of purified Sm20S with Z-LRR-amc; assay type: biochemical; conditions: read-out: inhibition of β2 subunit activity
T3 sequence (G4VSW3 39-281): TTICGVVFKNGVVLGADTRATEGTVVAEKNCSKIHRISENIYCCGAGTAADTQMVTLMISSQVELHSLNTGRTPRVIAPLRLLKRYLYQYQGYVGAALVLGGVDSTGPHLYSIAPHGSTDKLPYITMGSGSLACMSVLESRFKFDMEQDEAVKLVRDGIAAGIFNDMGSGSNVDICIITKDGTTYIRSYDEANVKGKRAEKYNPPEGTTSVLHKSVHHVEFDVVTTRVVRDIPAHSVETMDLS
T3 sequence (UPI0001A6248C 1-194 partner): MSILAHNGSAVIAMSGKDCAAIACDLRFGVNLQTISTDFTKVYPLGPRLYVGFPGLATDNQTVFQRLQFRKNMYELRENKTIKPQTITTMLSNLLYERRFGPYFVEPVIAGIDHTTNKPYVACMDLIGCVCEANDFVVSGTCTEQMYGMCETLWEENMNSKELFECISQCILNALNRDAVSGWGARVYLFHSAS
Outline: as §3

Sm20S β2 subunit [11] = biological target: T3, Sm20S β2 subunit; experiment: Inhibition of single-step enriched Sm20S, β2 substrate; assay type: biochemical
Outline: as §2

Sm20S β2 = experiment: Sm20S pre-incubated with 10 μM inhibitor, assayed with mca-FnKRR-K; assay type: biochemical, Schistosoma mansoni; conditions: extended pre-incubation with 10 μM inhibitor
Outline: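 Sm20S was pre-incubated with test compound, then assayed with mca-FnKRR-K(dnp) and Z-LRR-amc. Fluorescence was read at 24°C: ex/em 320/400 nm (mca) and 360/460 nm (amc). Technical triplicates.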

Sj20S β1 = experiment: Proteasome inhibition in enriched extract, β1 substrate, S. japonicum; assay type: biochemical; conditions: 1 μM
Outline: as §1

Sh20S β1 = experiment: Proteasome inhibition in enriched extract, β1 substrate, S. haematobium; assay type: biochemical; conditions: 1 μM
Outline: as §1

Sm20S β1 [12] = experiment: Proteasome inhibition in enriched extract, β1 substrate, S. mansoni; assay type: biochemical; conditions: 1 μM
Outline: as §1

Sm20S β1 [13] = experiment: Substrate hydrolysis by purified Sm20S, β1 substrates; assay type: biochemical, Schistosoma mansoni; conditions: between 16 and 250 μM substrate
Sm20S β1 [14] = experiment: Inhibition of Sm20S hydrolysis of mca-VDQMDGW-K; assay type: biochemical, Schistosoma mansoni
[15] = 500 nM, single-step enriched 20S, across the three species

For `C[C@@]12OC(=O)[C@]1([C@@H](O)[C@@H]1C=CCCC1)NC(=O)[C@@H]2CCCl` [MZB, marizomib], the “reduction of β1 activity” value [1] was 61 to 34%, the “reduction of β2 activity” value [2, 15] was 66 to 48% and the “reduction of β5 activity” value [3, 15] was “complete inactivation”.

Ac-FNKL-amc was tested, and the “substrate concentration of maximal cleavage activity” value (Sm20S β5 subunit [4]) was 25 µM and the “cleavage rate relative to Suc-LLVY-amc” value (Sm20S β5 subunit [4]; 25 μM substrate) was “~ four-fold”.

For `CC(C)C[C@H](NC(=O)[C@H](CCc1ccccc1)NC(=O)CN1CCOCC1)C(=O)N[C@@H](Cc1ccccc1)C(=O)N[C@@H](CC(C)C)C(=O)[C@@]1(C)CO1` [CFZ, carfilzomib], the “IC50 for the β1 subunit” value (Sm20S β1 subunit [5]; single-step enriched Sm20S, β1 substrate) was “not inhibitory”, the “inhibition of β5 subunit activity” value (Sm20S β5 subunit [6]) was “completely inhibited” and the “cross-species subunit inhibition profile” value [7] was “inhibited β5 and β2 more than β1”. For the same compound, the IC50 (Sm20S β5 subunit [8]) was 2.5 ± 0.51 nM, the inhibition at 0.5 µM (Sm20S β1 subunit [9]; read-out: inhibition of β1 subunit activity) was about 40% and the inhibition at 0.5 µM (Sm20S β2 subunit [10]) was about 40%. For the same compound, the IC50 (Sm20S β2 subunit [11]) was 288 ± 90 nM and the “effect on Sm20S β2 activity” value (Sm20S β2) was “inactivated”.

For `CCCCCC(=O)N[C@@H](Cc1c[nH]c2ccccc12)C(=O)N[C@@H](Cc1c[nH]c2ccccc12)C(=O)N[C@@H](Cc1ccccc1)C(=O)[C@@]1(C)CO1` [carmaphycin-17], the “reduction of Sj20S β1 activity” value (Sj20S β1) was 47%, the “inhibition of β2 subunits” value ([2]; 1 μM, three species) was ~ 60% and the “inhibition of β5 subunits” value ([3]; 1 μM, three species) was “complete inhibition”. The “decrease of Sh20S β1 activity” value (Sh20S β1) was 20% and the “decrease of Sm20S β1 activity” value (Sm20S β1 [12]) was 20%.

“mca-VDQMDGW-K(dnp)-NH2 (Mca-VDQMDGW-{K(dnp)-NH2}) [VDQMD*GW]” was tested, and the “cleavage efficiency relative to LLE-amc” value (Sm20S β1 [13]) was ~ 2 fold.

In the case of `CC(C)C[C@H](NC(=O)[C@H](Cc1ccccc1)NC(=O)c1cnccn1)B(O)O` [BTZ, bortezomib], the IC50 (Sm20S β1 subunit [5]) is reported as 49.84 ± 0.24 nM, the “inhibition of β5 subunit activity” value (Sm20S β5 subunit [6]) is reported as “completely inactivated” and the “cross-species subunit inhibition profile” value [7] is reported as “preferentially inhibited β1 and β5”. The IC50 (Sm20S β5 subunit [8]) was 18 ± 2.05 nM, the “inhibition of β1 subunit activity” value (Sm20S β1 subunit [9]; 500 nM inhibitor, Z-LLE-amc) was “completely inactivated” and the inhibition at 0.5 µM (Sm20S β2 subunit [10]) was about 35%. For the same compound, the “inhibition of mca-VDQMDGW-K(dnp) hydrolysis by Sm20S” value (Sm20S β1 [14]) was “inhibited”, the “IC50 using the β2 substrate” value (Sm20S β2 subunit [11]; single-step enriched Sm20S, β2 substrate) was “did not inhibit” and the “effect on Sm20S β2 activity” value (Sm20S β2) was “only partially inhibited”.
